Results published in ChEMBL document CHEMBL1148449, “Discovery, modeling, and human pharmacokinetics of N-(2-acetyl-4,6-dimethylphenyl)-3-(3,4-dimethylisoxazol-5-ylsulfamoyl)thiophene-2-carboxamide (TBC3711), a second generation, ETA selective, and orally bioavailable endothelin antagonist” (J Med Chem, 2004).

Key:
[1] = Compound was evaluated for oral bioavailability in human; type: ADME, organism-based; conditions: in vivo, read-out: Activity
[2] = Half life period was evaluated in dog; 4-4.8; type: ADME, organism-based, Canis lupus familiaris; conditions: in vivo
[3] = (§1) Compound was evaluated for area under the curve expressed as (h*ug/ml); type: ADME; conditions: human
Procedure, shortened: (§2)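 Rats given 50 mg/kg orally. Plasma was separated at once by centrifugation and stored at -80 °C. Proteins were precipitated with acetonitrile and drug measured by HPLC to give Cmax, AUC and t1/2.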

[4] = Compound was evaluated for oral bioavailability in dog; 90-100; type: ADME, organism-based, Canis lupus familiaris; conditions: in vivo, read-out: Activity
[5] = Half life period was evaluated in rat; 5.9-7.5; type: ADME, organism-based; conditions: in vivo; procedure, shortened: as §2
[6] = molecular target: T1, Endothelin receptor type B (Homo sapiens, UniProt P24530); assay: Inhibitory concentration towards endothelin B receptor in human; type: functional
T1 sequence (P24530 whole entry): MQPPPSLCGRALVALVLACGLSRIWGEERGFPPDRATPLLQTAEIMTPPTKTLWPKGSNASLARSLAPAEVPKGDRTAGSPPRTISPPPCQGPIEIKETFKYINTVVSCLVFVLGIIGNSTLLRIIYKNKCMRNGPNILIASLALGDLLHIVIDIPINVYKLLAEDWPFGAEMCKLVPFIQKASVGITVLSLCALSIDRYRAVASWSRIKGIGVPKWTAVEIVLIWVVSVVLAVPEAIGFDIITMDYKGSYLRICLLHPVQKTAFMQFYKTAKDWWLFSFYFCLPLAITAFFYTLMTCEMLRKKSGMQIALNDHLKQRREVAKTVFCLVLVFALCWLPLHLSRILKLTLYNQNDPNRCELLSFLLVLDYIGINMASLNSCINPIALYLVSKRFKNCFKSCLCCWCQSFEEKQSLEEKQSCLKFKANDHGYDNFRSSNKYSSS

Endothelin-1 receptor [7] = molecular target: T2, Endothelin-1 receptor (Rattus norvegicus, UniProt P26684); assay: Binding affinity towards Endothelin A receptor
T2 sequence (P26684 whole entry): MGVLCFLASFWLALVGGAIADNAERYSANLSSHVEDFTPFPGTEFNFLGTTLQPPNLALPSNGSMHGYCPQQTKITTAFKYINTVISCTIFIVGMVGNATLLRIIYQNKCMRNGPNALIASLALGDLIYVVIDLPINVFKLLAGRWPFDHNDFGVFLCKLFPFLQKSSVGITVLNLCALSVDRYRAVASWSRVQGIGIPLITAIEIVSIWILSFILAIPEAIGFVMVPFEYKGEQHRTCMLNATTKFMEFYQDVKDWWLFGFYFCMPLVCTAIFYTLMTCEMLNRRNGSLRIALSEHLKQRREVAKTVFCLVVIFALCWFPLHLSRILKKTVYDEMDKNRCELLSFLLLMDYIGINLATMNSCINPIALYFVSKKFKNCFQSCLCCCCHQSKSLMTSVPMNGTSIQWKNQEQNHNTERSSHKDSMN

[8] = molecular target: Endothelin receptor (Rattus norvegicus) (UniProt P26684+P21451); assay: Selectivity for endothelin A receptor over endothelin receptor B; type: protein assay
Chain of Endothelin receptor (Rattus norvegicus) (P21451 whole entry, looked up, one chain of several): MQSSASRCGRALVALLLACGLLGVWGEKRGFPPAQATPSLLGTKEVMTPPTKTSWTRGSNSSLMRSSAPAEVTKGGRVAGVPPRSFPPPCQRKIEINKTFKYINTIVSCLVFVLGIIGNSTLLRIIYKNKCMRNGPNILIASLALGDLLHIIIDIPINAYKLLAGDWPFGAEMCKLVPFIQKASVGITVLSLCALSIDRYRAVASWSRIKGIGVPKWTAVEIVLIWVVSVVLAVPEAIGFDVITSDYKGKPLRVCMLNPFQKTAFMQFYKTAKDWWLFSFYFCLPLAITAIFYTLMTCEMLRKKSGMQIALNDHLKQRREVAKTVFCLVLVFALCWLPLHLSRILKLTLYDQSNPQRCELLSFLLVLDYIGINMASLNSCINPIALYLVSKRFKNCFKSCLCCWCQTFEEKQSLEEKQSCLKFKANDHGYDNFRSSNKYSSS

Rattus norvegicus [9] = assay: Compound was evaluated for oral dose to effect 50% inhibition of mean pulmonary arterial pressure; type: functional, Artery
Procedure, shortened: (§3)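 Acute hypoxia-induced pulmonary hypertension model in rats. Compound given orally; the oral dose giving 50% inhibition of the increase in mean pulmonary arterial pressure is reported.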

[10] = Half life period was evaluated in human; type: ADME
[11] = molecular target: Endothelin-1 receptor (Homo sapiens) (UniProt P25101); assay: Selectivity towards endothelin A receptor in human.
[12] = Half life period was evaluated in rat; conditions: in vivo
Endothelin-1 receptor [13] = molecular target: T3, Endothelin-1 receptor (Homo sapiens, UniProt P25101); assay: Displacement of [125I]ET-1 from Endothelin A receptor
T3 sequence (P25101 whole entry): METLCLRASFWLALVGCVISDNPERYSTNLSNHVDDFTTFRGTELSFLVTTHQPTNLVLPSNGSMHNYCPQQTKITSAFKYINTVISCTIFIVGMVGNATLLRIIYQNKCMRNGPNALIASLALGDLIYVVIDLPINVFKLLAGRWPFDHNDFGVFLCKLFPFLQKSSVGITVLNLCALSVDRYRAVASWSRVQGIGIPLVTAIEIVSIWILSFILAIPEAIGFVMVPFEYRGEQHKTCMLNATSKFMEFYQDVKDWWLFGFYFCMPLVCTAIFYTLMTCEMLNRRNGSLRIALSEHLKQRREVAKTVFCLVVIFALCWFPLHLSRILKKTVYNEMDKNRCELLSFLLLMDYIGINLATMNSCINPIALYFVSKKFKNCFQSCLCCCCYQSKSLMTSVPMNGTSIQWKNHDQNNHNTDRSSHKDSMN

[14] = Compound was evaluated for oral bioavailability in rats; conditions: rat, in vivo
[15] = Half life period was determined; 6-7; type: ADME; conditions: human
[16] = Cmax in rat plasma after oral dose (50 mg/Kg); type: ADME, organism-based; set-up: dose 50 mg/Kg, route oral; procedure, shortened: as §2
[17] = Half life period was determined; type: ADME, organism-based; conditions: rat, in vivo; procedure, shortened: as §2
[18] = as §1; type: ADME, organism-based; set-up: concentration or dose not given beside the values; conditions: rat, in vivo; procedure, shortened: as §2
Rattus norvegicus [19] = assay: Compound was evaluated for oral dose to effect 50% inhibition of mean pulmonary arterial pressure (MPAP); type: functional, Artery; procedure, shortened: as §3

Structure (SMILES): Cc1cc2c(cc1CC(=O)c1sccc1S(=O)(=O)Nc1onc(C)c1Cl)OCO2 [SITAXENTAN]
- bioavailability [1]: ~80%
- half-life [2]: 4.8 h
- AUC [3]: 33 µg·h/mL
- bioavailability [4]: 100%
- half-life [5]: 7.5 h
- IC50 [6]: 9800 nM
- Ki (Endothelin-1 receptor [7]): 0.43 nM
- Selectivity [8]: 7000
- Activity (Rattus norvegicus [9]): 2.5 mg/kg
- half-life [10]: 6.46 h
- Selectivity [11]: 6500

Structure (SMILES): COc1ccccc1Oc1c(NS(=O)(=O)c2ccc(C(C)C)cn2)nc(-c2ccnc(-c3nnn[nH]3)c2)nc1OCCO [TEZOSENTAN]
- half-life [12]: 7.8 min
- Selectivity [8]: 56
- IC50 (Endothelin-1 receptor [13]): 23 nM

Structure (SMILES): CC(=O)c1cc(C)cc(C)c1NC(=O)c1sccc1S(=O)(=O)Nc1onc(C)c1C
- bioavailability [1]: > 80%
- bioavailability [14]: ~100%
- half-life [15]: 7 h
- Cmax [16]: 180 µg/mL
- half-life [17]: 5.3 h
- AUC [18]: 1310 µg·h/mL
- IC50 (Endothelin-1 receptor [13]): 0.08 nM
- Activity (Rattus norvegicus [19]): < 1 mg/kg
- Selectivity [11]: 441000
